According to publication PMC4273560 (Neurobiology of disease, 2014):
“Also recorded” adds a separate entry of the source. Ends that are not written are not given here. Peptide text beside a SMILES is read from it. * marks the point of attachment. FITC = O=C1OC2(c3ccc(O)cc3Oc3cc(O)ccc32)c2ccc(NC(=S)*)cc21

Legend:
CD31 + brain microvessel = details: mouse, in vivo
ICAM-1 [1] = assay: Cross binding of JAM-Ap-FITC to ICAM-1; design: species or system mouse; details: increasing concentrations of anti-ICAM-1 antibody; presence and absence of JAM-A
Summary of the method: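 bEnd.3 JAM-A-knockdown cells (stable shRNA) and JAM-A-expressing mBMEC in 96-well plates were primed with IL-1β plus TNF-α for 6 h or OGD/reoxygenation for 24 h in DMEM. They then received FITC-peptide with or without increasing anti-ICAM-1 antibody in D-PBS for 30 min at 4 °C. Cells washed 3×, fixed in 4% paraformaldehyde, and fluorescence read. FITC-scrambled peptide served as control.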

JAM-A [2] = target: T1, JAM-A (Mus musculus, UniProt O88792); details: brain endothelial cells; ref Stamatovic et al., 2012; cited from earlier work
T1 sequence (O88792 27-300): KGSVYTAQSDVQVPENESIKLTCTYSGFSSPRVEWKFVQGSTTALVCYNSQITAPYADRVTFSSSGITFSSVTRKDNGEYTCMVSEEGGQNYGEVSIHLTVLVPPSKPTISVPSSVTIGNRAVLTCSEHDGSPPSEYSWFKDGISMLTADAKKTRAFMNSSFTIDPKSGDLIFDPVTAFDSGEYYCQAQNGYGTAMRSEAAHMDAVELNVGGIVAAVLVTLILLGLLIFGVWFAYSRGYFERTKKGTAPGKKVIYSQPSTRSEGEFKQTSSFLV

ICAM-1 [3] = assay: Cell-based ELISA, ICAM-1 surface expression on mBMEC; design: species or system mouse; details: CCL2 100 ng/ml
JAM-A [4] = target: T1, JAM-A; assay: Cell-based ELISA, JAM-A surface expression on mBMEC; details: CCL2 100 ng/ml; 2 and 24 h; p < 0.001
mBMEC = format: cell-based, mouse; details: 12 h
[5] = Physiological variables of mice before, during and 6 hrs after tMCAO; format: in vivo, mouse; details: ip injection, n = 10
BBB, FITC-inulin = details: mouse, in vivo
[6] = system: neutrophils and monocytes in blood; details: mouse, in vivo
mBMEC monolayers = assay: In vitro permeability of mBMEC monolayers to inulin; format: cell-based, mouse; details: JAM-Ap 0.1–1000 μg/ml, 0–72 h
JAM-A [7] = target: T1, JAM-A; format: binding
Summary of the method: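 mBMEC (first passage) plated in 96-well plates and incubated with a constant level of FITC-labelled peptide plus increasing unlabelled peptide. Cells washed 3× and fixed in 4% paraformaldehyde for 15 min at room temperature. Fluorescence read on a plate reader. Percent inhibition plotted against concentration and IC50 read from the curve. Three independent experiments.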

In the case of `CC(C)C[C@H](NC(=O)[C@@H](NC(=O)[C@H](Cc1ccc(O)cc1)NC(=O)[C@H](CC(=O)O)NC(=O)[C@H](CC(=O)O)NC(=O)[C@H](CC(N)=O)NC(=O)[C@H](CO)NC(=O)[C@H](Cc1ccccc1)NC(=O)[C@H](C)NC(=O)[C@H](CCCNC(=N)N)NC(=O)[C@@H](NC(=O)[C@H](CO)NC(=O)[C@H](CCCCNC(=S)Nc1ccc2c(c1)C(=O)OC21c2ccc(O)cc2Oc2cc(O)ccc21)NC(=O)[C@@H]1CCCN1C(=O)[C@@H](N)CC(N)=O)[C@@H](C)O)C(C)C)C(=O)N[C@@H](CC(N)=O)C(=O)N1CCC[C@H]1C(=O)N[C@H](C(=O)N[C@H](C(=O)NCC(=O)O)[C@@H](C)O)[C@@H](C)O` [JAM-Ap-FITC] (H-NPK(FITC)STRAFSNDDYVLNPTTG-OH; N-terminus and C-terminus assumed), the “accumulation at luminal side of CD31 + brain microvessel” value (CD31 + brain microvessel) is reported as “high accumulation”, the “association with CD45 + cells in brain” value (CD31 + brain microvessel) is reported as “not associated with CD45 + cells” and the “nonspecific trapping in ischemic lesion” value (CD31 + brain microvessel) is reported as “comparable with labeled control peptide (cp), at the level of threshold”. The “accumulation in liver and lung microvessels or tissue” value (CD31 + brain microvessel; ip) was “did not detect significant amount” and the “binding affinity for ICAM-1” value (ICAM-1 [1]) was “very low binding affinity”.

In the case of CCL2: chemokine CCL2 (PeproTech), the JAM-A relocalization (JAM-A [2]) is listed as “JAM-A became relocalized from the lateral to the apical membrane of brain endothelial cells”, the ICAM-1 surface expression (ICAM-1 [3]) is listed as “surface expression was also increased; also recorded: A similar degree of surface accumulation” and the “cell surface (apical) expression of JAM-A” value (JAM-A [4]) is listed as “increased apical membrane JAM-A expression; also recorded: an increase in cell surface (apical) expression of JAM-A”.

For NPKSTRAFSNDDYVLNPTTG [JAM-Ap], the “cell viability after treatment” value (mBMEC) was > 99%, the Glucose ([5]; 15 min MCAO) was 142 ± 6 g/dL and the PCO2 ([5]; 15 min MCAO) was 34±2. It also gave a PO2 ([5]; 15 min MCAO) of 110±7, a pH ([5]; 15 min MCAO) of 7.32±0.012 and a rCBF ([5]; 15 min MCAO) of 13±2%. The Glucose ([5]; 6 hr post-tMCAO) was 128 ± 9 g/dL, the PCO2 ([5]; 6 hr post-tMCAO) was 36±1 and the PO2 ([5]; 6 hr post-tMCAO) was 115±10. It also gave a pH ([5]; 6 hr post-tMCAO) of 7.36±0.018, a rCBF ([5]; 6 hr post-tMCAO) of 100±1% and a Glucose ([5]; before) of 135 ± 3 g/dL. The PCO2 ([5]; before) was 32±2, the PO2 ([5]; before) was 123±5 and the pH ([5]; before) was 7.36±0.03. The rCBF ([5]; before) was 100±0%, the “BBB permeability in control mice” value (BBB, FITC-inulin) was “no effect on permeability” and the “blood MO (monocytes)” value [6] was 3.95 10^8. For the same molecule, the “blood PMN” value [6] was 0.99 10^9/l, the “effect on barrier permeability to inulin (5 kDa), in vitro” value (mBMEC monolayers) was “no effect on barrier permeability to inulin” and the IC50 (JAM-A [7]) was 25 nM.
